MIC, Ratio and CFU/ml data for seven molecules are collected here from ChEMBL document CHEMBL1275584, “Genetically engineered lipopeptide antibiotics related to A54145 and daptomycin with improved properties” (Antimicrob Agents Chemother, 2010).

≈ marks a conversion by molar mass, not a printed value.

In test [1] the test system is Enterococcus faecalis. The experiment in a line: Antibacterial activity against daptomycin sensitive Enterococcus faecalis 201 by CLSI method. It counts as functional. Put shortly:
(§1)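 Broth MIC in Mueller-Hinton broth with 50 mg/liter CaCl2, run with or without 1% bovine pulmonary surfactant, following CLSI methods. Colonies came from frozen stocks streaked on sheep-blood tryptic soy agar (37°C, ~24 h). Incubation was at 37°C with rotation at 200 rpm. The ratio is MIC with surfactant divided by MIC without.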

Test [2] relates to Staphylococcus aureus. The experiment in a line: Ratio of MIC for Staphylococcus aureus 42 in presence of 1% bovine pulmonary surfactant to MIC for Staphylococcus aureus 42 in absence of 1% bovine pulmonary surfactant. Type of test: functional. In a few lines: as §1
Test [3] deals with Staphylococcus aureus. Nature of the test: Antibacterial activity against daptomycin sensitive and methicillin resistant Staphylococcus aureus MW2 by CLSI method. It counts as functional. Put shortly:
(§2)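 MICs were determined by CLSI broth methods in Mueller-Hinton broth with 50 mg/liter CaCl2, with or without 1% bovine pulmonary surfactant. Inocula came from single colonies streaked from glycerol stocks onto blood agar and grown at 37°C for ~24 h. Cultures were incubated at 37°C with rotation at 200 rpm.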

For test [4], the system named is Staphylococcus aureus. The experiment in a line: Antibacterial activity against daptomycin resistant Staphylococcus aureus 1695 by CLSI method. Type of test: functional. Put shortly:
as §2

Test [5] concerns Staphylococcus aureus. Nature of the test: Antibacterial activity against daptomycin sensitive and methicillin susceptible Staphylococcus aureus 42 by CLSI method. It counts as functional. Put shortly: as §2
Test [6] has as its system Staphylococcus aureus. Nature of the test: Antibacterial activity against Staphylococcus aureus 42 in presence of 1% bovine pulmonary surfactant by CLSI method. Type of test: functional. The settings on record: Staphylococcus aureus, 42, Pulmonary surfactant. Put shortly:
as §1

Test [7] has as its system Streptococcus pneumoniae. The experiment in a line: Antibacterial activity against daptomycin sensitive Streptococcus pneumoniae 402 by CLSI method. Type of test: functional. In a few lines:
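S. pneumoniae MIC in CaCl2-supplemented Mueller-Hinton broth (50 mg/liter) with 5% lysed horse blood, following CLSI methods. Colonies were grown on sheep-blood agar at 37°C under 5% CO2. Assay incubation was at 37°C under 5% CO2 without aeration.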

Test [8] concerns Enterococcus faecium. Nature of the test: Antibacterial activity against daptomycin sensitive Enterococcus faecium 14 by CLSI method. It counts as functional. In a few lines:
as §1

Test [9] concerns Staphylococcus aureus. Nature of the test: Antibacterial activity against Staphylococcus aureus 42 in absence of 1% bovine pulmonary surfactant by CLSI method. Type of test: functional. Particulars: Staphylococcus aureus, 42, Pulmonary surfactant. Put shortly:
as §1

The test system of test [10] is Enterococcus faecalis. The experiment in a line: Antibacterial activity against daptomycin resistant Enterococcus faecalis 312 by CLSI method. Type of test: functional. Put shortly: as §2
Test [11] relates to Staphylococcus aureus. The experiment in a line: Antibacterial activity against methicillin resistant Staphylococcus aureus 1616 by CLSI method. Type of test: functional. Put shortly: as §2
The test system of a further test is Escherichia coli. Nature of the test: Antibacterial activity against imp4213 mutant Escherichia coli BAS849 by CLSI method. Type of test: functional. Put shortly: as §2
Test [12] relates to Enterococcus faecium. The experiment in a line: Antibacterial activity against daptomycin resistant Enterococcus faecium 384 by CLSI method. It counts as functional. In a few lines:
as §2

The subject of test [13] is Staphylococcus aureus. The experiment in a line: Antibacterial activity against daptomycin sensitive and methicillin resistant Staphylococcus aureus 399 by CLSI method. Type of test: functional. In a few lines: as §2
Test [14] relates to Streptococcus pneumoniae. Nature of the test: Antibacterial activity against Streptococcus pneumoniae infected in CD1 mouse pneumonia model assessed as lung bacterial load at 12.5 mg/kg, sc administered at 1 and 4 hrs after bacterial challenge measured 24 hrs post infection (reference value: 2.69x10^8 CFU/ml). The settings on record: route subcutaneous.
Test [15] relates to Streptococcus pneumoniae. The experiment in a line: Antibacterial activity against Streptococcus pneumoniae infected in CD1 mouse pneumonia model assessed as lung bacterial load at 6.25 mg/kg, sc administered at 1 and 4 hrs after bacterial challenge measured 24 hrs post infection (reference value: 2.69x10^8 CFU/ml). The settings on record: route subcutaneous.
Test [16] deals with Streptococcus pneumoniae. The experiment in a line: Antibacterial activity against Streptococcus pneumoniae infected in CD1 mouse pneumonia model assessed as lung bacterial load at 25 mg/kg, sc administered at 1 and 4 hrs after bacterial challenge measured 24 hrs post infection (reference value: 2.69x10^8 CFU/ml). The settings on record: route subcutaneous.

Usually MIC stands for the lowest concentration that inhibits growth of the organism. In the case of `CC[C@H](C)[C@@H]1NC(=O)[C@H]([C@H](C)CC(=O)O)NC(=O)[C@@H](CC(N)=O)NC(=O)CNC(=O)[C@@H]([C@H](OC)C(=O)O)NC(=O)[C@@H](CO)NC(=O)[C@H](CC(=O)O)NC(=O)[C@H](C)NC(=O)CN(C)C(=O)[C@@H](NC(=O)[C@@H](NC(=O)[C@@H](CCC(=O)O)NC(=O)[C@H](Cc2c[nH]c3ccccc23)NC(=O)CCCCCCCC(C)C)[C@H](O)C(N)=O)[C@H](C)OC1=O`, the minimal inhibitory concentration (MIC) in the test on Enterococcus faecalis [1] turned out to be 4 µg/mL (≈ 2.45 µM); with Staphylococcus aureus [3], 0.5 µg/mL (≈ 0.306 µM); against Staphylococcus aureus [4], 4 µg/mL (≈ 2.45 µM); with Staphylococcus aureus [5], 1 µg/mL (≈ 0.613 µM); in the test with Staphylococcus aureus [6], 16 µg/mL; with Streptococcus pneumoniae [7] it was 0.25 µg/mL (≈ 0.153 µM). For the same molecule, the MIC in the test with Enterococcus faecium [8] was determined as 4 µg/mL (≈ 2.45 µM); in the test on Staphylococcus aureus [9], 1 µg/mL (≈ 0.613 µM); with Enterococcus faecalis [10], 128 µg/mL (≈ 78.4 µM); with Staphylococcus aureus [11] it was 8 µg/mL (≈ 4.9 µM); in the test with Escherichia coli, 16 µg/mL (≈ 9.81 µM); against Enterococcus faecium [12], 32 µg/mL (≈ 19.6 µM). The molecule also had an MIC against Staphylococcus aureus [13] of 1 µg/mL (≈ 0.613 µM). In addition, the Ratio with Staphylococcus aureus [2] came to 16.
With `CC[C@H](C)[C@@H]1NC(=O)[C@H](CCC(=O)O)NC(=O)[C@@H](CO)NC(=O)CNC(=O)[C@H]([C@H](OC)C(=O)O)NC(=O)[C@@H](CCCCN)NC(=O)[C@H](CC(=O)O)NC(=O)[C@H](C)NC(=O)CN(C)C(=O)[C@@H](NC(=O)[C@@H](NC(=O)[C@@H](CCC(=O)O)NC(=O)[C@H](Cc2c[nH]c3ccccc23)NC(=O)CCCCCCCC(C)C)[C@H](O)C(N)=O)[C@H](C)OC1=O`, in the test on Staphylococcus aureus [2], the Ratio worked out at 2. For the same molecule, the values for the minimum inhibitory concentration (MIC) in the test on Staphylococcus aureus [6] and against Staphylococcus aureus [9] were 128 µg/mL and 64 µg/mL (≈ 39.2 µM), respectively.
For `CC[C@H](C)[C@@H]1NC(=O)[C@H](CCC(=O)O)NC(=O)[C@@H](CC(N)=O)NC(=O)CNC(=O)[C@H]([C@H](OC)C(=O)O)NC(=O)[C@@H](CO)NC(=O)[C@H](CC(=O)O)NC(=O)[C@H](C)NC(=O)CN(C)C(=O)[C@@H](NC(=O)[C@@H](NC(=O)[C@@H](CCC(=O)O)NC(=O)[C@H](Cc2c[nH]c3ccccc23)NC(=O)CCCCCCCC(C)C)[C@H](O)C(N)=O)[C@H](C)OC1=O`, the Ratio in the test with Staphylococcus aureus [2] is listed as 1. Further, the MIC in the test with Staphylococcus aureus [6] was 8 µg/mL; with Staphylococcus aureus [9], 8 µg/mL (≈ 4.95 µM).
With `CC[C@H](C)[C@@H]1NC(=O)[C@H](CCC(=O)O)NC(=O)[C@@H](CC(N)=O)NC(=O)CNC(=O)[C@H]([C@H](OC)C(=O)O)NC(=O)[C@@H](CC(N)=O)NC(=O)[C@H](CC(=O)O)NC(=O)[C@H](C)NC(=O)CN(C)C(=O)[C@@H](NC(=O)[C@@H](NC(=O)[C@@H](CCC(=O)O)NC(=O)[C@H](Cc2c[nH]c3ccccc23)NC(=O)CCCCCCCC(C)C)[C@H](O)C(N)=O)[C@H](C)OC1=O`, the Ratio in the test with Staphylococcus aureus [2] worked out at 1. In addition, the results for the MIC with Staphylococcus aureus [6] and in the test with Staphylococcus aureus [9] were 16 µg/mL and 16 µg/mL (≈ 9.73 µM), respectively.
For `CC[C@H](C)[C@@H]1NC(=O)[C@H](CCC(=O)O)NC(=O)[C@@H](CC(N)=O)NC(=O)CNC(=O)[C@H]([C@H](OC)C(=O)O)NC(=O)[C@@H](C)NC(=O)[C@H](CC(=O)O)NC(=O)[C@H](C)NC(=O)CN(C)C(=O)[C@@H](NC(=O)[C@@H](NC(=O)[C@@H](CCC(=O)O)NC(=O)[C@H](Cc2c[nH]c3ccccc23)NC(=O)CCCCCCCC(C)C)[C@H](O)C(N)=O)[C@H](C)OC1=O`, the Ratio in the test on Staphylococcus aureus [2] came out at 2. Moreover, the MIC with Staphylococcus aureus [6] was found to be 8 µg/mL; in the test on Staphylococcus aureus [9], 4 µg/mL (≈ 2.5 µM).
For the molecule `CCCCCCCCCC(=O)N[C@@H](Cc1c[nH]c2ccccc12)C(=O)N[C@H](CC(N)=O)C(=O)N[C@@H](CC(=O)O)C(=O)N[C@@H]1C(=O)NCC(=O)N[C@@H](CCCN)C(=O)N[C@@H](CC(=O)O)C(=O)N[C@H](C)C(=O)N[C@@H](CC(=O)O)C(=O)NCC(=O)N[C@H](CO)C(=O)N[C@@H]([C@H](C)CC(=O)O)C(=O)N[C@@H](CC(=O)c2ccccc2N)C(=O)O[C@@H]1C`, the MIC in the test with Enterococcus faecalis [1] is 2 µg/mL (≈ 1.23 µM); against Staphylococcus aureus [3], 1 µg/mL (≈ 0.617 µM); in the test with Staphylococcus aureus [4] it was 4 µg/mL (≈ 2.47 µM); with Staphylococcus aureus [5], 1 µg/mL (≈ 0.617 µM); in the test on Staphylococcus aureus [6], 64 µg/mL; with Streptococcus pneumoniae [7], 0.25 µg/mL (≈ 0.154 µM). Further, the MIC in the test with Enterococcus faecium [8] was determined as 2 µg/mL (≈ 1.23 µM); in the test with Staphylococcus aureus [9], 0.5 µg/mL (≈ 0.309 µM); in the test on Enterococcus faecalis [10], 128 µg/mL (≈ 79 µM); against Staphylococcus aureus [11], 16 µg/mL (≈ 9.87 µM); against Escherichia coli it was 128 µg/mL (≈ 79 µM); in the test on Enterococcus faecium [12] it was 32 µg/mL (≈ 19.7 µM). The same molecule showed an MIC in the test with Staphylococcus aureus [13] of 0.5 µg/mL (≈ 0.309 µM). Also, in the test with Staphylococcus aureus [2], the Ratio was 128.
For the molecule `CN[C@H](CC(C)C)C(=O)N[C@H]1C(=O)N[C@@H](CC(N)=O)C(=O)N[C@H]2C(=O)N[C@H]3C(=O)N[C@H](C(=O)N[C@H](C(=O)O)c4cc(O)cc(O)c4-c4cc3ccc4O)[C@H](O)c3ccc(c(Cl)c3)Oc3cc2cc(c3O[C@@H]2O[C@H](CO)[C@@H](O)[C@H](O)[C@H]2O[C@H]2C[C@](C)(N)[C@H](O)[C@H](C)O2)Oc2ccc(cc2Cl)[C@H]1O` [VANCOMYCIN], the CFU/ml in the test on Streptococcus pneumoniae [14] came to 285000; in the test on Streptococcus pneumoniae [15], 1.81e+07; with Streptococcus pneumoniae [16], 9.
